The values that follow come from article PMC3583859 (RNA Biology, 2012).

One may read the Kd as the constant that tells how readily two partners part at equilibrium. As usually defined, the stoichiometry N is a count of units in the complex or per binding partner.

One experiment deals with T1, YchF (YchFE.coli) (Escherichia coli, UniProt P0ABU2).
T1 sequence (P0ABU2 1-363): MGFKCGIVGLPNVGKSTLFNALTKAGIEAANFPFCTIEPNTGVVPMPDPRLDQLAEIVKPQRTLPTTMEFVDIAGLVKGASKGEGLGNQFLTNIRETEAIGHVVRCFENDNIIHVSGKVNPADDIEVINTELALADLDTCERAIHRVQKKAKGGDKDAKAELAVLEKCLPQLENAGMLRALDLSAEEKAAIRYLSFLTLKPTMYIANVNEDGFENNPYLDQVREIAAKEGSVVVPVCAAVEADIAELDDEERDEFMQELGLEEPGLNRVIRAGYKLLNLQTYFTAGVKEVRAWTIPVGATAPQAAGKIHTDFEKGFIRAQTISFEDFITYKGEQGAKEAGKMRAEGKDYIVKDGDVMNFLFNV
As to the kind of experiment: equilibrium titration, intrinsic tryptophan fluorescence. It is filed as binding. An outline of the steps:
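Purified E. coli YchF in TAKM7 (50 mM Tris-Cl 7.5, 70 mM NH4Cl, 30 mM KCl, 7 mM MgCl2) titrated with nucleotides. Intrinsic fluorescence recorded in a stirred quartz cuvette: excitation 280 nm (2 nm slit), emission 295–400 nm in 1 nm steps (5 nm slits). With triphosphates, scans started immediately without equilibration. Spectra corrected against nucleotide titration into buffer alone.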

The target of experiment [1] is 70S ribosome from E. coli, purified (E. coli). The experiment can be described thus: co-sedimentation.

The molecule `Nc1ncnc2c1ncn2[C@@H]1O[C@H](COP(=O)(O)OP(=O)(O)NP(=O)(O)O)[C@@H](O)[C@H]1O` [ADPNP] registered a Kd at YchF (YchFE.coli) of 9 ± 8 µM.
Still for that read-out and setting: as for `Nc1ncnc2c1ncn2[C@@H]1O[C@H](COP(=O)(O)OP(=O)(O)O)[C@@H](O)[C@H]1O` [ADP], the figure is 14 ± 5 µM.
Regarding `Nc1nc2c(ncn2[C@@H]2O[C@H](COP(=O)(O)OP(=O)(O)O)[C@@H](O)[C@H]2O)c(=O)[nH]1` [GDP], the equilibrium dissociation constant (Kd) on YchF (YchFE.coli) worked out at 151 ± 38 µM.
Same read-out and setting: as for `Nc1nc2c(ncn2[C@@H]2O[C@H](COP(=O)(O)OP(=O)(O)OP(=O)(O)O)[C@@H](O)[C@H]2O)c(=O)[nH]1` [GTP], the figure is 206 ± 5 µM.

B1: N-terminally His-tagged YchF from Escherichia coli (enzyme)
chain: MGFKCGIVGLPNVGKSTLFNALTKAGIEAANFPFCTIEPNTGVVPMPDPRLDQLAEIVKPQRTLPTTMEFVDIAGLVKGASKGEGLGNQFLTNIRETEAIGHVVRCFENDNIIHVSGKVNPADDIEVINTELALADLDTCERAIHRVQKKAKGGDKDAKAELAVLEKCLPQLENAGMLRALDLSAEEKAAIRYLSFLTLKPTMYIANVNEDGFENNPYLDQVREIAAKEGSVVVPVCAAVEADIAELDDEERDEFMQELGLEEPGLNRVIRAGYKLLNLQTYFTAGVKEVRAWTIPVGATAPQAAGKIHTDFEKGFIRAQTISFEDFITYKGEQGAKEAGKMRAEGKDYIVKDGDVMNFLFNV
In experiment [1], B1 displayed a Kd of 3.3 µM and a stoichiometry N of 0.3 YchF per 70S.
